Measurements from ChEMBL document CHEMBL1134174, “Anti-Helicobacter pylori agents endowed with H2-antagonist properties” (2001).
Values after ≈ are worked out from the molar mass of the structure shown.

Tested on: Helicobacter pylori
Assay: Inhibitory activity was determined against NCTC-11637 strain of Helicobacter pylori
Type: functional

SMILES	MIC [µg/mL]
N#C/N=[N+](\[O-])c1ccc(C(=O)NCC/N=C(\NC#N)NCCCOc2cccc(CN3CCCCC3)c2)cc1	16 (≈ 30.1 µM)
N#C/N=[N+](\[O-])c1ccc(C(=O)NCCCC/N=C(\NC#N)NCCCOc2cccc(CN3CCCCC3)c2)cc1	4 (≈ 7.15 µM)
N#C/N=[N+](\[O-])c1ccc(C(=O)NCCCCCC/N=C(\NC#N)NCCCOc2cccc(CN3CCCCC3)c2)cc1	1 (≈ 1.7 µM)
N#C/N=[N+](\[O-])c1ccc(C(=O)O)cc1	0.0078 (≈ 0.0408 µM)
Cc1ncc([N+](=O)[O-])n1CCO [METRONIDAZOLE]	16 (≈ 93.5 µM)

Tested on: Helicobacter pylori
Assay: Inhibitory activity was determined against 102R strain of Helicobacter pylori
Type: functional

SMILES	MIC [µg/mL]
N#C/N=[N+](\[O-])c1ccc(C(=O)NCC/N=C(\NC#N)NCCCOc2cccc(CN3CCCCC3)c2)cc1	8 (≈ 15 µM)
N#C/N=[N+](\[O-])c1ccc(C(=O)NCCCC/N=C(\NC#N)NCCCOc2cccc(CN3CCCCC3)c2)cc1	8 (≈ 14.3 µM)
N#C/N=[N+](\[O-])c1ccc(C(=O)NCCCCCC/N=C(\NC#N)NCCCOc2cccc(CN3CCCCC3)c2)cc1	2 (≈ 3.4 µM)
N#C/N=[N+](\[O-])c1ccc(C(=O)O)cc1	0.031 (≈ 0.162 µM)
Cc1ncc([N+](=O)[O-])n1CCO [METRONIDAZOLE]	8 (≈ 46.7 µM)

Tested on: Helicobacter pylori
Assay: Minimal concentration needed to inhibit Helicobacter pylori strain
Type: functional

SMILES	MIC [µg/mL]
N#C/N=[N+](\[O-])c1ccc(C(=O)NCC/N=C(\NC#N)NCCCOc2cccc(CN3CCCCC3)c2)cc1	0.25 (≈ 0.47 µM)

Tested on: Helicobacter pylori
Assay: Minimal concentration needed to inhibit 50% of Helicobacter pylori strain
Type: functional
Procedure, shortened: (§1)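 Agar dilution MICs on 20 clinical H. pylori strains, two metronidazole resistant, in Columbia agar with horse serum and yeast extract. DMSO solutions diluted twofold serially in agar. Inocula at 0.5 McFarland in Wilkins Chalgren broth, incubated 37 C for 72 h, 10% CO2, microaerobic. MIC50/MIC90 taken as the lowest concentration inhibiting 50% or 90% of strains.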

SMILES	MIC50 [µg/mL]
N#C/N=[N+](\[O-])c1ccc(C(=O)NCC/N=C(\NC#N)NCCCOc2cccc(CN3CCCCC3)c2)cc1	8 (≈ 15 µM)
N#C/N=[N+](\[O-])c1ccc(C(=O)NCCCC/N=C(\NC#N)NCCCOc2cccc(CN3CCCCC3)c2)cc1	2 (≈ 3.57 µM)
N#C/N=[N+](\[O-])c1ccc(C(=O)NCCCCCC/N=C(\NC#N)NCCCOc2cccc(CN3CCCCC3)c2)cc1	1 (≈ 1.7 µM)
N#C/N=[N+](\[O-])c1ccc(C(=O)O)cc1	0.016 (≈ 0.0837 µM)
Cc1ncc([N+](=O)[O-])n1CCO [METRONIDAZOLE]	0.25 (≈ 1.46 µM)

Tested on: Helicobacter pylori
Assay: Minimal concentration needed to inhibitH. pylori strain
Type: functional

SMILES	MIC [µg/mL]
N#C/N=[N+](\[O-])c1ccc(C(=O)NCCCC/N=C(\NC#N)NCCCOc2cccc(CN3CCCCC3)c2)cc1	0.25 (≈ 0.447 µM)
N#C/N=[N+](\[O-])c1ccc(C(=O)NCCCCCC/N=C(\NC#N)NCCCOc2cccc(CN3CCCCC3)c2)cc1	0.25 (≈ 0.425 µM)
N#C/N=[N+](\[O-])c1ccc(C(=O)O)cc1	< 0.0039
Cc1ncc([N+](=O)[O-])n1CCO [METRONIDAZOLE]	0.031 (≈ 0.181 µM)

Tested on: Helicobacter pylori
Assay: Minimal concentration needed to inhibit 90% of Helicobacter pylori strain
Type: functional
Procedure, shortened: as §1

SMILES	MIC90 [µg/mL]
N#C/N=[N+](\[O-])c1ccc(C(=O)NCC/N=C(\NC#N)NCCCOc2cccc(CN3CCCCC3)c2)cc1	16 (≈ 30.1 µM)
N#C/N=[N+](\[O-])c1ccc(C(=O)NCCCC/N=C(\NC#N)NCCCOc2cccc(CN3CCCCC3)c2)cc1	4 (≈ 7.15 µM)
N#C/N=[N+](\[O-])c1ccc(C(=O)NCCCCCC/N=C(\NC#N)NCCCOc2cccc(CN3CCCCC3)c2)cc1	2 (≈ 3.4 µM)
N#C/N=[N+](\[O-])c1ccc(C(=O)O)cc1	0.031 (≈ 0.162 µM)
Cc1ncc([N+](=O)[O-])n1CCO [METRONIDAZOLE]	8 (≈ 46.7 µM)
